Blank lines part the entries; values can stand above or below the compound they belong to.
Assays:
[1] = Tmax in Sprague-Dawley rat at 20 mg/kg, po by LC-MS/MS analysis; assay type: ADME, organism-based; settings: in vivo
In short: (§1)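 Male Sprague–Dawley rats (5 per compound) received 20 mg/kg orally of parent or d14 analogue. Plasma was sampled at several times up to 48 h and assayed by LC–MS/MS. Tmax is reported with a range; Cmax, AUClast, AUC and t1/2 were derived from plasma concentration–time data.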

[2] = Cmax in Sprague-Dawley rat at 20 mg/kg, po by LC-MS/MS analysis; assay type: ADME, organism-based; design: dose 20 mg/kg, route oral; settings: in vivo; in short: as §1
[3] = AUClast in Sprague-Dawley rat at 20 mg/kg, po by LC-MS/MS analysis; assay type: ADME, organism-based; design: dose 20 mg/kg, route oral, time 0 - last; settings: in vivo; in short: as §1
[4] = AUC in Sprague-Dawley rat at 20 mg/kg, po by LC-MS/MS analysis; assay type: ADME, organism-based; settings: in vivo; in short: as §1
[5] = Half-life in Sprague-Dawley rat at 20 mg/kg, po by LC-MS/MS analysis; assay type: ADME, organism-based; settings: in vivo; in short: as §1
[6] = test system: Hepatocyte; assay: Clearance in human hepatocytes at 2 uM measured per 10^6 cells up to 24 hrs by LC-MS/MS analysis; assay type: ADME, cell-based
In short: (§2)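 Plated human hepatocytes (two preparations) were incubated with parent or d14 analogue at 2 or 10 µM. Aliquots taken at several times up to 24 h were assayed by LC–MS/MS for parent, N-depropylated metabolite and carboxylic acid metabolite. Clearance was expressed as mL/h per 10^6 cells.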

[7] = test system: Hepatocyte; assay: Clearance in human hepatocytes at 10 uM measured per 10^6 cells up to 24 hrs by LC-MS/MS analysis; assay type: ADME, cell-based; in short: as §2
[8] = test system: Liver microsome; assay: Clearance in human liver microsomes assessed as initial mean metabolism rate at 5 uM at protein concentration of 0.25 mg/ml measured per mg protein up to 30 mins by LC-MS/MS analysis; assay type: ADME; settings: 0.5 h
In short: (§3)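 Human liver microsomes at 0.25, 0.5 or 1 mg protein/mL were incubated with 5 µM substrate (parent or d14 analogue). Aliquots taken at several times up to 30 min were assayed by LC–MS/MS for parent and N-depropylated metabolite. Initial mean metabolism rate was given as nmol/min/mg protein.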

[9] = test system: Liver microsome; assay: Clearance in human liver microsomes assessed as initial mean metabolism rate at 5 uM at protein concentration of 0.5 mg/ml measured per mg protein up to 30 mins by LC-MS/MS analysis; assay type: ADME; settings: 0.5 h; in short: as §3
[10] = test system: Liver microsome; assay: Clearance in human liver microsomes assessed as initial mean metabolism rate at 5 uM at protein concentration of 1 mg/ml measured per mg protein up to 30 mins by LC-MS/MS analysis; assay type: ADME; settings: 0.5 h; in short: as §3
[11] = test system: Hepatocyte; assay: Drug metabolism in human hepatocytes assessed as 1-(3-fluoropyridin-4-ylamino)-1H-indole-3-carboxylic acid formation at 2 to 10 uM up to 24 hrs by LC-MS/MS analysis; assay type: ADME, cell-based; in short: as §2
[12] = test system: Hepatocyte; assay: Drug metabolism in human hepatocytes assessed as 1-(3-fluoropyridin-4-ylamino)-1H-indole-3-carboxylic acid-d4 formation at 2 to 10 uM up to 24 hrs by LC-MS/MS analysis; assay type: ADME, cell-based; in short: as §2
[13] = test system: Rattus norvegicus; assay: In vivo drug metabolism in Sprague-Dawley rat assessed as 1-(3-fluoropyridin-4-ylamino)-1H-indole-3-carboxylic acid formation at 20 mg/kg, po up to 48 hrs by LC-MS/MS analysis; assay type: ADME, organism-based
In short: (§4)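 Male Sprague–Dawley rats, 5 per compound, were dosed orally at 20 mg/kg with parent or d14 analogue. Plasma collected at several times up to 48 h was analysed by LC–MS/MS for parent, N-depropylated metabolite and carboxylic acid metabolite, giving concentration–time profiles.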

[14] = test system: Rattus norvegicus; assay: In vivo drug metabolism in Sprague-Dawley rat assessed as 1-(3-fluoropyridin-4-ylamino)-1H-indole-3-carboxylic acid-d4 formation at 20 mg/kg, po up to 48 hrs by LC-MS/MS analysis; assay type: ADME, organism-based; in short: as §4
[15] = test system: Liver microsome; assay: Drug metabolism in human liver microsomes assessed as 1-(3-fluoropyridin-4-ylamino)-1H-indole-3-carboxylic acid-d4 formation at 5 uM up to 30 mins by LC-MS/MS analysis
[16] = test system: Liver; assay: Drug metabolism in human liver S9 fraction assessed as metabolic reaction rate at 1 uM measured up to 3 hrs by LC-MS/MS analysis; assay type: ADME, subcellular; settings: s9, 3 h
In short: (§5)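 Human liver S9 fraction, liver microsomes or hepatocytes were incubated with substrate or its deuterated analogue at 1 and 10 µM, with or without an NADPH-generating system. Substrate depletion over time was followed. Reaction rate was given as nmol/min/mg for S9 and microsomes, and nmol/min per 10^6 cells for hepatocytes.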

[17] = test system: Liver; assay: Drug metabolism in human liver S9 fraction assessed as metabolic reaction rate at 10 uM measured up to 3 hrs by LC-MS/MS analysis; assay type: ADME, subcellular; settings: s9, 3 h; in short: as §5
[18] = test system: Liver microsome; assay: Drug metabolism in human liver microsomes assessed as metabolic reaction rate at 1 uM measured up to 3 hrs by LC-MS/MS analysis; assay type: ADME; in short: as §5
[19] = test system: Liver microsome; assay: Drug metabolism in human liver microsomes assessed as metabolic reaction rate at 10 uM measured up to 3 hrs by LC-MS/MS analysis; assay type: ADME; in short: as §5
[20] = test system: Hepatocyte; assay: Drug metabolism in human hepatocytes assessed as metabolic reaction rate at 1 uM measured per 10^6 cells up to 3 hrs by LC-MS/MS analysis; assay type: ADME, cell-based; in short: as §5
[21] = test system: Hepatocyte; assay: Drug metabolism in human hepatocytes assessed as metabolic reaction rate at 10 uM measured per 10^6 cells up to 3 hrs by LC-MS/MS analysis; assay type: ADME, cell-based; in short: as §5
[22] = test system: Hepatocyte; assay: Drug formation in human hepatocytes treated with (3-Fluoro-pyridin-4-yl)-(3-methyl-indol-1-yl)-propylamine-d14 at 2 to 10 uM up to 24 hrs by LC-MS/MS analysis; assay type: ADME, cell-based; in short: as §2
[23] = test system: Rattus norvegicus; assay: In vivo drug formation in Sprague-Dawley rat treated with (3-Fluoro-pyridin-4-yl)-(3-methyl-indol-1-yl)-propylamine-d14 at 20 mg/kg, po up to 48 hrs by LC-MS/MS analysis; assay type: ADME, organism-based; in short: as §4
[24] = test system: Liver microsome; assay: Drug formation in human liver microsomes treated with (3-Fluoro-pyridin-4-yl)-(3-methyl-indol-1-yl)-propylamine-d14 formation at 5 uM up to 30 mins by LC-MS/MS analysis
[25] = test system: Hepatocyte; assay: Drug metabolism in human hepatocytes assessed as N-(3-fluoropyridin-4-yl)-3-methyl-1H-indol-1-amine formation at 2 to 10 uM up to 24 hrs by LC-MS/MS analysis; assay type: ADME, cell-based; in short: as §2
[26] = test system: Rattus norvegicus; assay: In vivo drug metabolism in Sprague-Dawley rat assessed as N-(3-fluoropyridin-4-yl)-3-methyl-1H-indol-1-amine formation at 20 mg/kg, po up to 48 hrs by LC-MS/MS analysis; assay type: ADME, organism-based; in short: as §4
[27] = test system: Rattus norvegicus; assay: In vivo drug metabolism in Sprague-Dawley rat assessed as (3-Fluoro-pyridin-4-yl)-(3-methyl-indol-1-yl)-amine-d7 formation at 20 mg/kg, po up to 48 hrs by LC-MS/MS analysis; assay type: ADME, organism-based; in short: as §4
[28] = test system: Liver microsome; assay: Drug metabolism in human liver microsomes assessed as N-(3-fluoropyridin-4-yl)-3-methyl-1H-indol-1-amine formation at 5 uM up to 30 mins by LC-MS/MS analysis
[29] = test system: Hepatocyte; assay: Drug formation in human hepatocytes treated with Nerispirdine at 2 to 10 uM up to 24 hrs by LC-MS/MS analysis; assay type: ADME, cell-based; in short: as §2
[30] = test system: Rattus norvegicus; assay: In vivo drug formation in Sprague-Dawley rat treated with Nerispirdine at 20 mg/kg, po up to 48 hrs by LC-MS/MS analysis; assay type: ADME, organism-based; in short: as §4
[31] = test system: Liver microsome; assay: Drug formation in human liver microsomes treated with Nerispirdine at 5 uM up to 30 mins by LC-MS/MS analysis

Tmax [1]: 0.5 h
Cmax [2]: 971 ng/mL
AUC(0-t) [3]: 3670 ng·h/mL
AUC [4]: 3800 ng·h/mL
half-life [5]: 11.1 h
CLint [6]: 0.572 mL/h/10^6 cells
CLint [7]: 0.196 mL/h/10^6 cells
metabolism rate [8]: 0.42 nmol/min/mg
metabolic rate [9]: 0.638 nmol/min/mg
metabolic rate [10]: 0.217 nmol/min/mg
Drug metabolism [11]: metabolite_detected
Drug metabolism [12]: metabolite_detected
Drug metabolism [13]: metabolite_detected
Drug metabolism [14]: metabolite_detected
Drug metabolism [15]: metabolite_notdetected
SMILES: [2H]c1cc2c(C([2H])([2H])[2H])c([2H])n(N(c3ccncc3F)C([2H])([2H])C([2H])([2H])C([2H])([2H])[2H])c2c([2H])c1[2H]

Drug metabolism [16]: 0.0081 nmol/min/mg
Drug metabolism [17]: 0.0043 nmol/min/mg
Drug metabolism [18]: 0.0048 nmol/min/mg
Drug metabolism [19]: 0.0045 nmol/min/mg
Drug metabolism [20]: 0.0143 nmol/min/10^6 cells
Drug metabolism [21]: 0.0081 nmol/min/10^6 cells
SMILES: [2H]C([2H])(N)c1cccc(C2CCN(C(=O)c3ccc(C#Cc4ccccc4F)o3)CC2)c1

Drug metabolism [22]: metabolite_detected
Drug metabolism [23]: metabolite_detected
Drug metabolism [24]: metabolite_detected
SMILES: [2H]c1cc2c(C([2H])([2H])[2H])c([2H])n(Nc3ccncc3F)c2c([2H])c1[2H]

Drug metabolism [22]: metabolite_detected
Drug metabolism [23]: metabolite_detected
SMILES: [2H]c1cc2c(C(=O)O)c([2H])n(Nc3ccncc3F)c2c([2H])c1[2H]

Drug metabolism [16]: 0.0219 nmol/min/mg
Drug metabolism [17]: 0.0238 nmol/min/mg
Drug metabolism [18]: 0.0201 nmol/min/mg
Drug metabolism [19]: 0.0215 nmol/min/mg
Drug metabolism [20]: 0.0143 nmol/min/10^6 cells
Drug metabolism [21]: 0.016 nmol/min/10^6 cells
SMILES: NCc1cccc(C2CCN(C(=O)c3ccc(C#Cc4ccccc4F)o3)CC2)c1

Tmax [1]: 1 h
Cmax [2]: 822 ng/mL
AUC(0-t) [3]: 4070 ng·h/mL
AUC [4]: 4180 ng·h/mL
half-life [5]: 10.2 h
CLint [6]: 0.415 mL/h/10^6 cells
CLint [7]: 0.2 mL/h/10^6 cells
metabolism rate [8]: 1.15 nmol/min/mg
metabolic rate [9]: 0.346 nmol/min/mg
metabolic rate [10]: 0.253 nmol/min/mg
Drug metabolism [25]: metabolite_detected
Drug metabolism [26]: metabolite_detected
Drug metabolism [27]: metabolite_detected
Drug metabolism [28]: metabolite_detected
SMILES: CCCN(c1ccncc1F)n1cc(C)c2ccccc21 [NERISPIRDINE]

Drug metabolism [29]: metabolite_detected
Drug metabolism [30]: metabolite_detected
SMILES: O=C(O)c1cn(Nc2ccncc2F)c2ccccc12

Drug metabolism [29]: metabolite_detected
Drug metabolism [30]: metabolite_detected
Drug metabolism [31]: metabolite_detected
SMILES: Cc1cn(Nc2ccncc2F)c2ccccc12
